Data set [1] deals with Leishmania donovani. Put plainly: Antileishmanial activity against Leishmania donovani promastigotes by Alamar blue assay. The data set is classed as functional, organism-based.
Data set [2] deals with Pichia kudriavzevii. Put plainly: Antifungal activity against Candida krusei ATCC 6258 after 18 to 24 hrs. The data set is classed as functional, organism-based.
Data set [3] relates to Cryptococcus neoformans. Nature of the data set: Antifungal activity against Cryptococcus neoformans ATCC 90113 after 68 to 72 hrs. The data set is classed as functional, organism-based.
Data set [4] deals with Candida albicans. Put plainly: Antifungal activity against Candida albicans ATCC 90028 after 18 to 24 hrs. The format is functional, organism-based.
The test system of data set [5] is Nakaseomyces glabratus. Nature of the data set: Antifungal activity against Candida glabrata ATCC 90030 after 18 to 24 hrs. The data set is classed as functional, organism-based.
Data set [6] is described as follows: Selectivity index, Ratio of IC50 in Vero cells to IC50 in chloroquine-resistant Plasmodium falciparum W2. The data set is classed as functional.
Data set [7] relates to Plasmodium falciparum. Nature of the data set: Antimalarial activity against chloroquine-sensitive Plasmodium falciparum D6. The data set is classed as functional, organism-based.
Data set [8] is described as follows: Selectivity index, Ratio of IC50 in Vero cells to IC50 in chloroquine-sensitive Plasmodium falciparum D6. The data set is classed as functional.
For data set [9], the system named is Plasmodium falciparum. Put plainly: Antimalarial activity against chloroquine-resistant Plasmodium falciparum W2. The data set is classed as functional, organism-based.
Data set [10] is described as follows: Methemoglobin toxicity in human erythrocytes incubated with mouse liver microsomes assessed as MetHb formation at 20 ug/mL by biotransformation linked assay. On the set-up: species or system Erythrocyte, Microsome. Summed up:
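Compound at 20 µg/mL co-incubated 1 h at 37 °C, shaking, with mouse liver microsomes (500 µg protein), human erythrocytes (50% hematocrit suspension), NADPH-regenerating system, KCl, in 100 mM potassium phosphate pH 7.4; cells pelleted, lysed in Triton X-100 phosphate buffer pH 7.8; MetHb relative to total Hb by Evelyn–Malloy spectrophotometry; % versus vehicle control.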

Data set [11] deals with Plasmodium berghei. Nature of the data set: Antimalarial activity as parasite elimination against Plasmodium berghei in mice (Mus musculus) at 100 mg/kg/day peroral dose over 4 days. The data set is classed as functional, organism-based. Summed up: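 Mice, 6 per group, infected with drug-sensitive P. berghei; oral dosing on days 0–3 post infection (×4); vehicle-only and chloroquine 10 mg/kg/day×4 oral controls. Curative means no parasites and survival to day D+60; suppressive means negative parasitaemia to D+7.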

The subject of data set [12] is Vero. Nature of the data set: Cytotoxicity against Vero cells upto 23.8 ng/ml by neutral red assay. The format is cell-based. The following applies: chlorocebus sabaeus, in the assay text read “23.8 µg/ml” for “23.8 ng/ml”. Summed up: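 Vero monkey kidney fibroblasts (ATCC), neutral red uptake read-out; compounds tested up to a highest concentration of 23.8 µg/mL.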

For data set [13], the system named is Candida albicans. Put plainly: Antifungal activity against Candida albicans ATCC 90028 at 20 ug/mL after 18 to 24 hrs. The format is functional, organism-based.

The structures appear in SMILES notation. ≈ marks a conversion by molar mass, not a printed value. Calls of active or inactive are those of the source. No cut-off for these calls is given here.

In the case of `C[C@@H]1[C@H](O)[C@@H](C)/C=C/C=C/C=C/C=C/C=C/C=C/C=C/[C@H](O[C@@H]2O[C@H](C)[C@@H](O)[C@H](N)[C@@H]2O)C[C@@H]2O[C@](O)(C[C@@H](O)C[C@@H](O)[C@H](O)CC[C@@H](O)C[C@@H](O)CC(=O)O[C@H]1C)C[C@H](O)[C@H]2C(=O)O` [AMPHOTERICIN B], the IC90 in data set [1] worked out at 0.35 µg/mL (≈ 0.379 µM). The IC50 came to 0.6 µg/mL (≈ 0.649 µM) in data set [2], 0.75 µg/mL (≈ 0.812 µM) in data set [3], 0.25 µg/mL (≈ 0.271 µM) in data set [4] and 0.07 µg/mL (≈ 0.0758 µM) in data set [5]. In addition, the results for the MFC in [3] and in [5] were 1.5 µg/mL (≈ 1.62 µM) and 0.625 µg/mL (≈ 0.676 µM), respectively. The MIC in [5] came out at 0.31 µg/mL (≈ 0.335 µM).

With `C[C@@H]1CC[C@H]2[C@@H](C)C(=O)O[C@@H]3O[C@@]4(C)CC[C@@H]1[C@]32OO4` [ARTEMISININ], the Selectivity index in [6] was 2644; in [8] it was 1565. The IC50 in data set [7] came out at 0.0152 µg/mL (≈ 0.0538 µM); in data set [9] it was 0.009 µg/mL (≈ 0.0319 µM).

In [1], `N=C(N)c1ccc(OCCCCCOc2ccc(C(=N)N)cc2)cc1` [PENTAMIDINE] came in with an IC50 of 1 µg/mL (≈ 2.94 µM) and an IC90 of 3.8 µg/mL (≈ 11.2 µM).

Regarding `COc1cc(NC(C)CCCN)c2ncccc2c1` (stereo not given) [PRIMAQUINE], the Activity is reported as 47.9% in data set [10] and “Non-toxic” in data set [12]. Further, the outcome in [11], in data set [1] and in data set [13] was inactive. For the same molecule, 19.9 µg/mL (≈ 76.7 µM) corresponded to half-maximal inhibition in [1] (IC50).

For the origin of these results see ChEMBL document CHEMBL1144547, “Synthesis, antimalarial, antileishmanial, antimicrobial, cytotoxicity, and methemoglobin (MetHB) formation activities of new 8-quinolinamines” (Bioorg Med Chem, 2007).
